Measurements as given in ChEMBL document CHEMBL3112482, “Nonclassical antifolates, part 5. Benzodiazepine analogs as a new class of DHFR inhibitors: synthesis, antitumor testing and molecular modeling study” (Eur J Med Chem, 2014).

Assays:
Format in all cases: functional
[1] = test system: MDA-MB-435; assay: Growth inhibition of human MDA-MB-435 cells at 10 uM after 48 hrs; conditions: MDA-MB-435, 48 h, read-out: GI
Method in brief: (§1)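 Single-dose primary screen in the NCI 60 human tumour cell line panel, run at the NCI facility. The panel covers nine subpanels: leukaemia, non-small cell lung, colon, CNS, melanoma, ovarian, renal, prostate and breast. Read-out was percent growth of treated cells, shown as a mean graph and reported as percent growth inhibition.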

[2] = test system: Malme-3M; assay: Growth inhibition of human MALME-3M cells at 10 uM after 48 hrs; conditions: read-out: GI; method in brief: as §1
[3] = test system: SNB-75; assay: Growth inhibition of human SNB75 cells at 10 uM after 48 hrs; conditions: SNB-75, 48 h, read-out: GI
Method in brief: (§2)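 NCI 60-cell-line disease-oriented human tumor panel, single-dose primary screen at 10 µM. Data given as mean-graph percent growth of treated cells, reported as percent growth inhibition (GI %).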

[4] = test system: SNB-19; assay: Growth inhibition of human SNB19 cells at 10 uM after 48 hrs; conditions: SNB-19, 48 h, read-out: GI; method in brief: as §2
[5] = Growth inhibition of human SF539 cells at 10 uM after 48 hrs; conditions: SF-539, 48 h, read-out: GI; method in brief: as §2
[6] = test system: SF-268; assay: Growth inhibition of human SF268 cells at 10 uM after 48 hrs; conditions: SF-268, 48 h, read-out: GI; method in brief: as §2
[7] = test system: HT-29; assay: Growth inhibition of human HT-29 cells at 10 uM after 48 hrs; conditions: HT-29, 48 h, read-out: GI; method in brief: as §1
[8] = test system: COLO 205; assay: Growth inhibition of human COLO205 cells at 10 uM after 48 hrs; conditions: COLO 205, 48 h, read-out: GI; method in brief: as §1
[9] = test system: NCI-H322M; assay: Growth inhibition of human NCI-H322M cells at 10 uM after 48 hrs; conditions: read-out: GI; method in brief: as §1
[10] = test system: NCI-H23; assay: Growth inhibition of human NCI-H23 cells at 10 uM after 48 hrs; conditions: NCI-H23, 48 h, read-out: GI; method in brief: as §1
[11] = Growth inhibition of human HOP92 cells at 10 uM after 48 hrs; conditions: HOP-92, 48 h, read-out: GI; method in brief: as §1
[12] = test system: NCI-H226; assay: Growth inhibition of human NCI-H226 cells at 10 uM after 48 hrs; conditions: NCI-H226, 48 h, read-out: GI; method in brief: as §1
[13] = Growth inhibition of human EKVX cells at 10 uM after 48 hrs; conditions: read-out: GI; method in brief: as §1
[14] = test system: A549; assay: Growth inhibition of human A549 cells at 10 uM after 48 hrs; conditions: A549, 48 h, read-out: GI; method in brief: as §1
[15] = test system: SR; assay: Growth inhibition of human SR cells at 10 uM after 48 hrs; conditions: read-out: GI; method in brief: as §2
[16] = test system: K562; assay: Growth inhibition of human K562 cells at 10 uM after 48 hrs; conditions: K562, 48 h, read-out: GI; method in brief: as §1
[17] = test system: MOLT-4; assay: Growth inhibition of human MOLT4 cells at 10 uM after 48 hrs; conditions: MOLT-4, 48 h, read-out: GI; method in brief: as §1
[18] = test system: CCRF-CEM; assay: Growth inhibition of human CCRF-CEM cells at 10 uM after 48 hrs; conditions: read-out: GI; method in brief: as §1
[19] = Cytotoxicity against human breast cancer cells at 10 uM after 48 hrs; conditions: Cancer cell lines; method in brief: as §1
[20] = Cytotoxicity against human renal cancer cells at 10 uM after 48 hrs; conditions: Cancer cell lines
[21] = Cytotoxicity against human melanoma cells at 10 uM after 48 hrs; conditions: Melanoma cell; method in brief: as §1
[22] = Cytotoxicity against human CNS cancer cells at 10 uM after 48 hrs; conditions: Cancer cell lines
[23] = test system: T47D; assay: Growth inhibition of human T47D cells at 10 uM after 48 hrs; conditions: read-out: GI; method in brief: as §2
[24] = test system: BT-549; assay: Growth inhibition of human BT549 cells at 10 uM after 48 hrs; conditions: BT-549, 48 h, read-out: GI; method in brief: as §1
[25] = Growth inhibition of human Hs 578T cells at 10 uM after 48 hrs; conditions: read-out: GI; method in brief: as §1
[26] = test system: MCF7; assay: Growth inhibition of human MCF7 cells at 10 uM after 48 hrs; conditions: MCF7, 48 h, read-out: GI; method in brief: as §1
[27] = test system: MDA-MB-231; assay: Growth inhibition of human MDA-MB-231 cells at 10 uM after 48 hrs; conditions: MDA-MB-231, 48 h, read-out: GI; method in brief: as §1
[28] = test system: DU-145; assay: Growth inhibition of human DU145 cells at 10 uM after 48 hrs; conditions: DU-145, 48 h, read-out: GI; method in brief: as §1
[29] = test system: PC-3; assay: Growth inhibition of human PC3 cells at 10 uM after 48 hrs; conditions: PC-3, 48 h, read-out: GI; method in brief: as §1
[30] = test system: TK-10; assay: Growth inhibition of human TK10 cells at 10 uM after 48 hrs; conditions: TK-10, 48 h, read-out: GI; method in brief: as §2
[31] = Growth inhibition of human UO31 cells at 10 uM after 48 hrs; conditions: UO-31, 48 h, read-out: GI; method in brief: as §2
[32] = test system: SN12C; assay: Growth inhibition of human SN12C cells at 10 uM after 48 hrs; conditions: read-out: GI; method in brief: as §2
[33] = test system: CAKI-1; assay: Growth inhibition of human CAKI-1 cells at 10 uM after 48 hrs; conditions: CAKI-1, 48 h, read-out: GI; method in brief: as §1
[34] = Growth inhibition of human RXF393 cells at 10 uM after 48 hrs; conditions: RXF 393, 48 h, read-out: GI; method in brief: as §1
[35] = test system: ACHN; assay: Growth inhibition of human ACHN cells at 10 uM after 48 hrs; conditions: read-out: GI; method in brief: as §1
[36] = test system: 786-0; assay: Growth inhibition of human 786-0 cells at 10 uM after 48 hrs; conditions: 786-0, 48 h, read-out: GI; method in brief: as §1
[37] = test system: SK-OV-3; assay: Growth inhibition of human SKOV3 cells at 10 uM after 48 hrs; conditions: SK-OV-3, 48 h, read-out: GI; method in brief: as §2
[38] = Growth inhibition of human NCI-ADR-RES cells at 10 uM after 48 hrs; conditions: read-out: GI; method in brief: as §1
[39] = test system: OVCAR-8; assay: Growth inhibition of human OVCAR8 cells at 10 uM after 48 hrs; conditions: OVCAR-8, 48 h, read-out: GI; method in brief: as §1
[40] = Growth inhibition of human OVCAR5 cells at 10 uM after 48 hrs; conditions: OVCAR-5, 48 h, read-out: GI; method in brief: as §1
[41] = test system: OVCAR-3; assay: Growth inhibition of human OVCAR3 cells at 10 uM after 48 hrs; conditions: OVCAR-3, 48 h, read-out: GI; method in brief: as §1
[42] = Growth inhibition of human OVCAR4 cells at 10 uM after 48 hrs; conditions: OVCAR-4, 48 h, read-out: GI; method in brief: as §1
[43] = test system: SK-MEL-5; assay: Growth inhibition of human SK-MEL-5 cells at 10 uM after 48 hrs; conditions: SK-MEL-5, 48 h, read-out: GI; method in brief: as §2
[44] = test system: SK-MEL-28; assay: Growth inhibition of human SK-MEL-28 cells at 10 uM after 48 hrs; conditions: SK-MEL-28, 48 h, read-out: GI; method in brief: as §2
[45] = read-out: LC50 (the source's name)

Compound: COc1ccc(/C=C2\CCCc3c2nc(N)nc3-c2ccc(OC)c(OC)c2)cc1OC
- inhibition of growth at 10 µM [1]: 69.2%
- inhibition of growth at 10 µM [2]: 47.5%
- inhibition of growth at 10 µM [3]: 36.1%
- inhibition of growth at 10 µM [4]: < 30%
- inhibition of growth at 10 µM [5]: < 30%
- inhibition of growth at 10 µM [6]: 36.2%
- inhibition of growth at 10 µM [7]: 75.8%
- inhibition of growth at 10 µM [8]: 54%
- inhibition of growth at 10 µM [9]: < 30%
- inhibition of growth at 10 µM [10]: 50.7%
- inhibition of growth at 10 µM [11]: < 30%
- inhibition of growth at 10 µM [12]: 65.9%
- inhibition of growth at 10 µM [13]: < 30%
- inhibition of growth at 10 µM [14]: 41.2%
- inhibition of growth at 10 µM [15]: 71.9%
- inhibition of growth at 10 µM [16]: 44%
- inhibition of growth at 10 µM [17]: 46.9%
- inhibition of growth at 10 µM [18]: 84.7%
- GI50 [19]: 3.9 µM
- LC50 (concentration killing 50% of cells) [19]: > 100 µM
- TGI [19]: 87.3 µM
- CC50 [20]: 93.6 µM
- GI50 [20]: 7.8 µM
- TGI [20]: 66.7 µM
- GI50 [21]: 5.5 µM
- TGI [21]: 73.4 µM
- CC50 [21, 45]: 95.6 µM
- GI50 [22]: 26.7 µM
- TGI [22]: 85.7 µM
- CC50 [22, 45]: > 100 µM
- inhibition of growth at 10 µM [23]: < 30%
- inhibition of growth at 10 µM [24]: 63.9%
- inhibition of growth at 10 µM [25]: < 30%
- inhibition of growth at 10 µM [26]: 72.4%
- inhibition of growth at 10 µM [27]: < 30%
- inhibition of growth at 10 µM [28]: < 30%
- inhibition of growth at 10 µM [29]: 38.5%
- inhibition of growth at 10 µM [30]: < 30%
- inhibition of growth at 10 µM [31]: 37.1%
- inhibition of growth at 10 µM [32]: 42.6%
- inhibition of growth at 10 µM [33]: 44.2%
- inhibition of growth at 10 µM [34]: 79.1%
- inhibition of growth at 10 µM [35]: 72.7%
- inhibition of growth at 10 µM [36]: < 30%
- inhibition of growth at 10 µM [37]: 55.9%
- inhibition of growth at 10 µM [38]: 74.9%
- inhibition of growth at 10 µM [39]: 89.4%
- inhibition of growth at 10 µM [40]: < 30%
- inhibition of growth at 10 µM [41]: 89.2%
- inhibition of growth at 10 µM [42]: 46.7%
- inhibition of growth at 10 µM [43]: 60.3%
- inhibition of growth at 10 µM [44]: 34.7%

Compound: Nc1nc2c(c(-c3ccc(Br)cc3)n1)CCC/C2=C\c1ccc(Br)cc1
- inhibition of growth at 10 µM [1]: 63.2%
- inhibition of growth at 10 µM [2]: < 30%
- inhibition of growth at 10 µM [3]: < 30%
- inhibition of growth at 10 µM [4]: < 30%
- inhibition of growth at 10 µM [5]: < 30%
- inhibition of growth at 10 µM [6]: < 30%
- inhibition of growth at 10 µM [7]: 67.8%
- inhibition of growth at 10 µM [8]: < 30%
- inhibition of growth at 10 µM [9]: < 30%
- inhibition of growth at 10 µM [10]: < 30%
- inhibition of growth at 10 µM [11]: < 30%
- inhibition of growth at 10 µM [12]: < 30%
- inhibition of growth at 10 µM [13]: < 30%
- inhibition of growth at 10 µM [14]: < 30%
- inhibition of growth at 10 µM [15]: 54.1%
- inhibition of growth at 10 µM [16]: < 30%
- inhibition of growth at 10 µM [17]: < 30%
- inhibition of growth at 10 µM [18]: < 30%
- inhibition of growth at 10 µM [23]: < 30%
- inhibition of growth at 10 µM [24]: < 30%
- inhibition of growth at 10 µM [25]: < 30%
- inhibition of growth at 10 µM [26]: 61.4%
- inhibition of growth at 10 µM [27]: < 30%
- inhibition of growth at 10 µM [28]: < 30%
- inhibition of growth at 10 µM [29]: < 30%
- inhibition of growth at 10 µM [30]: < 30%
- inhibition of growth at 10 µM [31]: < 30%
- inhibition of growth at 10 µM [32]: < 30%
- inhibition of growth at 10 µM [33]: < 30%
- inhibition of growth at 10 µM [34]: < 30%
- inhibition of growth at 10 µM [35]: < 30%
- inhibition of growth at 10 µM [36]: < 30%
- inhibition of growth at 10 µM [37]: < 30%
- inhibition of growth at 10 µM [38]: < 30%
- inhibition of growth at 10 µM [39]: < 30%
- inhibition of growth at 10 µM [40]: < 30%
- inhibition of growth at 10 µM [41]: < 30%
- inhibition of growth at 10 µM [42]: < 30%
- inhibition of growth at 10 µM [43]: < 30%
- inhibition of growth at 10 µM [44]: < 30%
